Assays:
[1] = Capacity factor (log Kw) was measured; assay type: ADME; conditions: RP-HPLC, methanol/phosphate buffer pH 7.4, extrapolated to 0% methanol
Procedure, shortened: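 RP-HPLC on a C18 column (250 mm × 4.6 mm, 5 μm particles), UV detection at 250 nm. Four mobile phases of methanol/0.1 M phosphate buffer pH 7.4 (90:10, 80:20, 75:25, 70:30 v/v). k' = (tr − t0)/t0, with t0 the column dead time. Calibrated against reference solutes of known log P (0.64–3.30), and log kw indices correlated with log P.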

[2] = Lipophilicity (calculated by CLIP)
[3] = target: Cannabinoid receptor 1 (Homo sapiens) (UniProt P21554); experiment: Percent displacement of [3H]-SR-141716A, by compound at 10 uM, in transfected CHO cells expressing the human cannabinoid receptor 1.; assay type: cell-based
Procedure, shortened: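 Membranes (60 μg) from CHO cells expressing human CB1, cultured in Ham F12 with 10% FCS and G418. Test compound screened at 10 μM against 1 nM [3H]-SR-141716A, 1 h at 30 °C, in 50 mM Tris-HCl pH 7.4 with 3 mM MgCl2, 1 mM EDTA and 0.1% BSA. Nonspecific binding defined with 10 μM WIN-55,212-2 or CP-55,940. PEI-treated GF/C filtration, scintillation counting, triplicates, n = 3–5.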

Chain of Cannabinoid receptor 1 (Homo sapiens) (P21554 whole entry): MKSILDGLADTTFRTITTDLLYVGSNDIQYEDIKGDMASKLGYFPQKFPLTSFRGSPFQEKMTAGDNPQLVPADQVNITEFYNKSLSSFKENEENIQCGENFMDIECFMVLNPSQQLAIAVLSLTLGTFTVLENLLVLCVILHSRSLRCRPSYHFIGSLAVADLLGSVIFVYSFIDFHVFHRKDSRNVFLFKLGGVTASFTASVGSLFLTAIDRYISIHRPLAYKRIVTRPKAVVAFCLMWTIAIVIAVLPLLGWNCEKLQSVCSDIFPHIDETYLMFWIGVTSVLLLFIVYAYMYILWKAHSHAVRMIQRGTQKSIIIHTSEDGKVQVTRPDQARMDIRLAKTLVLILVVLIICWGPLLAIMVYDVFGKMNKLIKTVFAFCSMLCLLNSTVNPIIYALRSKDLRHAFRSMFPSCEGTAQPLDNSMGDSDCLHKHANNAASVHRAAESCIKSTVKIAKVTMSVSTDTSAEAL

Row | Structure (SMILES) | Log Kw [1] | CLIP [2] | Displacement [3]
1 | CCCCCCCN1C(=O)NC(c2ccc(Br)cc2)(c2ccc(Br)cc2)C1=O | 6.65 | 7.45 | –
2 | O=C1NC(c2ccc(F)cc2)(c2ccc(F)cc2)C(=O)N1CCN1CCOCC1 | – | 2.81 | –
3 | O=C1NC(Cc2c[nH]c3ccccc23)C(=O)N1CCCc1ccccc1 (stereo unspecified) | – | 2.8 | 44.3%
4 | O=C1NC(c2ccccc2)(c2ccccc2)C(=O)N1Cc1ccccc1 | – | 4.11 | –
5 | CCCCCCN1C(=O)NC(c2ccc(F)cc2)(c2ccc(F)cc2)C1=O | – | 5.81 | –
6 | CCCCCCCN1C(=O)NC(c2ccc(F)cc2)(c2ccc(F)cc2)C1=O | – | 6.42 | –
7 | CC(C)N1C(=O)NC(c2ccccc2)(c2ccccc2)C1=O | – | 2.89 | < 5%
8 | CCCCCCN1C(=O)NC(c2ccc(C)cc2)(c2ccc(C)cc2)C1=O | – | 6.48 | –
9 | CCCCN1C(=O)NC(c2ccccc2)(c2ccccc2)C1=O | 3.46 | 4.26 | –
10 | CCCCCCN1C(=O)NC(c2ccc(Br)cc2)(c2ccc(Br)cc2)C1=O | 6.14 | 6.87 | –
11 | O=C1NC(c2ccc(Br)cc2)(c2ccc(Br)cc2)C(=O)N1CCN1CCOCC1 | 4.5 | 3.86 | –
12 | CCCCCCN1C(=O)NC(c2ccc(OC)cc2)(c2ccc(OC)cc2)C1=O | – | 5.81 | –
13 | Cc1ccc(C2(c3ccc(C)cc3)NC(=O)N(CCN3CCOCC3)C2=O)cc1 | – | 3.49 | –
14 | COc1ccc(C2(c3ccc(OC)cc3)NC(=O)N(CCN3CCOCC3)C2=O)cc1 | – | 2.73 | –
15 | CCCCCCCCN1C(=O)NC(c2ccc(Br)cc2)(c2ccc(Br)cc2)C1=O | – | 7.99 | –
16 | O=C1NC(c2ccccc2)(c2ccccc2)C(=O)N1CCN1CCCCC1 | 4.11 | 3.83 | –
17 | CCCCCN1C(=O)NC(c2ccccc2)(c2ccccc2)C1=O | – | 4.8 | –
18 | O=C1NC(Cc2c[nH]c3ccccc23)C(=O)N1Cc1cccc2ccccc12 (stereo unspecified) | 3.08 | 2.92 | 59.8%
19 | O=C1NC(c2ccc(Br)cc2)(c2ccc(Br)cc2)C(=O)N1CCCO | – | 3.76 | –
20 | O=C1NC(Cc2c[nH]c3ccccc23)C(=O)N1CCc1ccccc1 (stereo unspecified) | – | 2.31 | 64%
21 | O=C1NC(c2ccccc2)(c2ccccc2)C(=O)N1CCN1CCOCC1 | – | 2.16 | –
22 | CCCCCCN1C(=O)NC(Cc2c[nH]c3ccccc23)C1=O (stereo unspecified) | 3.17 | 3.21 | 28.8%
23 | CN(C)CCN1C(=O)NC(c2ccccc2)(c2ccccc2)C1=O | 3 | 2.83 | –
24 | CCCCCCCN1C(=O)NC(c2ccc(C)cc2)(c2ccc(C)cc2)C1=O | – | 7.04 | –
25 | CCCN1C(=O)NC(c2ccccc2)(c2ccccc2)C1=O | 2.93 | 3.84 | –
26 | CCCCN1C(=O)NC(Cc2c[nH]c3ccccc23)C1=O (stereo unspecified) | 2.35 | 2.21 | < 5%
27 | CCCCCCN1C(=O)NC(c2ccccc2)(c2ccccc2)C1=O | 4.32 | 5.37 | –
28 | CCCCCCCCN1C(=O)NC(c2ccc(F)cc2)(c2ccc(F)cc2)C1=O | – | 6.94 | –
29 | CCCCCCCCN1C(=O)NC(c2ccccc2)(c2ccccc2)C1=O | – | 6.5 | –
